# Measured values published in ChEMBL document CHEMBL1134460, “Terminally alkylated polyamine analogues as chemotherapeutic agents” (J Med Chem, 2001).
# Legend:
# [1] = tested on: Trypanosoma brucei; test: In vitro growth Inhibitory activity against K269 Strain of Trypanosoma brucei.; format: functional, organism-based
# Method in brief: (§1)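 In vitro growth inhibition was run against T. b. brucei LAB EATRO 110 and T. b. rhodesiense KETRI 243, KETRI 243 As-10-3 and KETRI 269. […] ">100" means no appreciable inhibition up to the highest concentration tested.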
# [2] = tested on: Trypanosoma brucei; test: In vitro growth Inhibitory activity against LAB 110 Strain of Trypanosoma brucei; format: functional, organism-based; method in brief: as §1
# [3] = tested on: Trypanosoma brucei; test: In vitro growth Inhibitory activity against K243 Strain of Trypanosoma brucei.; format: functional, organism-based; method in brief: as §1
# [4] = tested on: Trypanosoma brucei; test: In vitro growth Inhibitory activity against K243 As-10-3 Strain of Trypanosoma brucei; format: functional, organism-based; method in brief: as §1
# [5] = tested on: NCI-H157; test: In vitro activity against H157 non-small-cell lung tumor line (non-SCLC) cultures.; format: functional, cell-based; conditions: Homo sapiens
# [6] = organism: Mus musculus; test: […] activity was determined against Leishmania donovani in mice (Mus musculus); format: functional
# [7] = tested on: NCH82; test: In vitro activity against H82 small-cell lung tumor line (SCLC) cultures.; format: functional, cell-based; conditions: Homo sapiens
# [8] = tested on: NCI-H157; test: Antitumor activity was determined against H157 cell line; format: functional, cell-based; conditions: Homo sapiens
# [9] = tested on: Cricetinae gen. sp.; test: […] activity was determined against Leishmania donovani in hamsters; format: functional, Cricetulus griseus
# [10] = tested on: NCI-H157; test: Effect of exposure of H157 non-SCLC to compound (<10 uM) for 96-h, on natural polyamines and accumulation of the compound; Decrease; format: functional, cell-based; conditions: Homo sapiens
# Method in brief: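 H157 non-SCLC cells were treated with 10 μM analogue. Cellular putrescine, spermidine and spermine, plus the intracellular analogue, were quantified and compared with untreated control cells.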
# [11] = tested on: NCI-H157; test: Putrescine level in NCI H157 non-SCLC tumor cells following 24-h treatment with 10 uM of compound; format: functional, Homo sapiens
# Method in brief: (§2)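 NCI H157 non-SCLC cells were exposed to 10 μM analogue alongside untreated controls. Cellular polyamines and analogue were quantified. SSAT activity was assayed in the cells and reported as pmol product/mg protein/min.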
# [12] = Compound was evaluated for cytotoxic activity against PC-3, DU145 and LNCaP cell lines; format: functional, Homo sapiens
# Method in brief: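 PC-3, DU145 and LNCaP prostate cancer cells were exposed to analogues over 0.1–30 μM for 120 h. Dose–response curves of growth were recorded.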
# [13] = tested on: NCI-H157; test: Spermine level in NCI H157 non-SCLC tumor cells following 24-h treatment with 10 uM of compound; format: functional, Homo sapiens; method in brief: as §2
# [14] = tested on: NCI-H157; test: Spermine/Spermidine-N1-acetyltransferase activity in NCI H157 non-SCLC tumor cells following 24-h treatment with 10 uM of compound; format: functional, Homo sapiens; method in brief: as §2
# [15] = tested on: NCI-H157; test: BENSpm level in NCI H157 non-SCLC tumor cells following 24-h treatment with 10 uM of compound; format: functional, Homo sapiens; method in brief: as §2
# [16] = tested on: NCI-H157; test: Effect of exposure of H157 non-SCLC (<10 uM) for 96-h, and accumulation of compound was determined; format: functional, Homo sapiens
# [17] = biological target: T1, Ornithine decarboxylase (Homo sapiens) (UniProt P11926); test: Inhibition of ornithine decarboxylase (ODC); design: concentration or dose not given beside the values; conditions: concentration not given here
# T1 sequence (whole entry): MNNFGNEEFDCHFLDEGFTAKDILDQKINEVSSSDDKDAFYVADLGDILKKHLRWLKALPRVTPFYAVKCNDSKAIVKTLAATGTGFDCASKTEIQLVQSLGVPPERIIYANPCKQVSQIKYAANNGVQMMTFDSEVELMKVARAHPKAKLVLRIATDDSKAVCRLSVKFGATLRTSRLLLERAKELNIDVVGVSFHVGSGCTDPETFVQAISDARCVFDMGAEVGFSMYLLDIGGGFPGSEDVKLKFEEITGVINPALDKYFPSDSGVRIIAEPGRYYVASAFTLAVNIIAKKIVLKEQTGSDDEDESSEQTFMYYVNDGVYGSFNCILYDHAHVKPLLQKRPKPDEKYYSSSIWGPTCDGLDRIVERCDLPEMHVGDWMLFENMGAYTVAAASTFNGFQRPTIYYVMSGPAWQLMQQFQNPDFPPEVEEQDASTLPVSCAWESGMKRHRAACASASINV
# [18] = biological target: T2, Diamine acetyltransferase 1 (Homo sapiens, UniProt P21673); test: Effect of 10 uM on spermine/spermidine-N-acetyltransferase (SSAT) induction in non-SCLC cells; format: cell-based
# Method in brief: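 NCI H157 non-small-cell lung tumor cells were exposed to 10 μM analogue. SSAT activity was assayed and expressed as pmol product/mg protein/min, then as fold increase over untreated control cells.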
# [19] = tested on: NCI-H157; test: CHENSpm level in NCI H157 non-SCLC tumor cells following 24-h treatment with 10 uM of compound; format: functional, Homo sapiens; method in brief: as §2
# [20] = tested on: NCI-H157; test: Spermidine level in NCI H157 non-SCLC tumor cells following 24-h treatment with 10 uM of compound; format: functional, Homo sapiens; method in brief: as §2
# [21] = biological target: S-adenosylmethionine decarboxylase (Homo sapiens) (UniProt P17707); test: Inhibition of Inhibition of human form of S-adenosyl-methionine decarboxylase enzyme (AdoMet-DC); design: concentration or dose not given beside the values; conditions: concentration not given here
# [22] = biological target: T3, S-adenosylmethionine decarboxylase proenzyme (Rattus norvegicus, UniProt P17708); test: Inhibition of rat liver form of S-adenosyl-methionine decarboxylase enzyme
# T3 sequence (P17708 whole entry): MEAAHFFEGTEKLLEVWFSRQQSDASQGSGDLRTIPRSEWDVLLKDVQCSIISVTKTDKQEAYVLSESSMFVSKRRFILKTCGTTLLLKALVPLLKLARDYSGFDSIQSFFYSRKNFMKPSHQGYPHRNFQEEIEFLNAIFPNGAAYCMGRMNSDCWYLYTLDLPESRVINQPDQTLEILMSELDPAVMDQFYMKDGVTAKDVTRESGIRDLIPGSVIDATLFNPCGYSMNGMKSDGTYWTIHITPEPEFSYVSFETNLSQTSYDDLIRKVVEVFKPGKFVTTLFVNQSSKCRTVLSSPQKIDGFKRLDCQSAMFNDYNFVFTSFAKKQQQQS
# [23] = Growth inhibition of […] breast cancer cell line; format: functional, cell-based; conditions: Homo sapiens, MDA-MB-468
# [24] = biological target: T2, Diamine acetyltransferase 1; test: Inhibitory activity of compound against SSAT extracted from superinduced H157 cells; format: cell-free
# Method in brief: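 SSAT came from crude extracts of superinduced H157 cells and was assayed at saturating spermidine.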
# [25] = tested on: Hs-578T; test: Growth inhibition of Hs 578.T breast cancer cell line; format: functional, cell-based; conditions: Homo sapiens
# [26] = tested on: ZR-75-1; test: Growth inhibition of ZR-75-1 breast cancer cell line; format: functional, cell-based; conditions: Homo sapiens
# [27] = tested on: MDA-MB-231; test: Growth inhibition of MDA-MB-231 breast cancer cell line; format: functional, cell-based; conditions: Homo sapiens
# [28] = tested on: NCI-H157; test: Activity against H157 non-SCLC cells in culture; format: functional, cell-based; conditions: Homo sapiens
# [29] = tested on: MCF7; test: Growth inhibition of MCF-7 breast cancer cell line; format: functional, cell-based; conditions: Homo sapiens
# [30] = tested on: T47D; test: Growth inhibition of T47D breast cancer cell line; format: functional, cell-based; conditions: Homo sapiens
# [31] = tested on: NCH82; test: Effect of 10 uM of compound on NCI H82 cell lines was assessed from the amount of spermine (values in parentheses are those in the absence of compound); format: functional, Homo sapiens
# [32] = tested on: NCI-H157; test: Effect of 10 uM of compound on NCI H157 cell lines was assessed from the amount of SSAT (values in parentheses are those in the absence of compound); format: functional, Homo sapiens
# Method in brief: (§3)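 Cells were exposed to 10 μM analogue, with untreated controls. SSAT was expressed as nmol product formed/mg protein in 24 h. The detection limit was 0.05 nmol/mg protein.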
# [33] = tested on: NCH82; test: Effect of 10 uM of compound on NCI H82 cell lines was assessed from the amount of spermidine (values in parentheses are those in the absence of compound); format: functional, Homo sapiens
# [34] = tested on: NCH82; test: Effect of 10 uM of compound on NCI H82 cell lines was assessed from the amount of SSAT (values in parentheses are those in the absence of compound); format: functional, Homo sapiens; method in brief: as §3
# [35] = tested on: NCI-H157; test: Putrescine level in NCI H157 non-SCLC tumor cells following 24-h treatment with 10 uM of compound( Values in parentheses are control values); format: functional, Homo sapiens; method in brief: as §2
# [36] = tested on: NCI-H157; test: CHENSpm level in NCI H157 non-SCLC tumor cells following 24-h treatment with 10 uM of compound( Values in parentheses are control values); format: functional, Homo sapiens; method in brief: as §2
# [37] = tested on: NCI-H157; test: Spermine/Spermidine-N1-acetyltransferase activity in NCI H157 non-SCLC tumor cells following 24-h treatment with 10 uM of compound.( Values in parentheses are control values); format: functional, Homo sapiens; method in brief: as §2
# [38] = tested on: NCI-H157; test: Spermine level in NCI H157 non-SCLC tumor cells following 24-h treatment with 10 uM of compound( Values in parentheses are control values); format: functional, Homo sapiens; method in brief: as §2
# [39] = tested on: NCI-H157; test: BENSpm level in NCI H157 non-SCLC tumor cells following 24-h treatment with 10 uM of compound( Values in parentheses are control values); format: functional, Homo sapiens; method in brief: as §2
# [40] = Half-life period as determined by N-deethylation and stepwise removal of aminopropyl equivalents; format: ADME
# [41] = tested on: NCI-H157; test: Spermidine level in NCI H157 non-SCLC tumor cells following 24-h treatment with 10 uM of compound( Values in parentheses are control values); format: functional, Homo sapiens; method in brief: as §2
# [42] = tested on: Trypanosoma brucei; test: in vivo inhibition of trypanosomal brucei growth was determined; format: functional, organism-based
# T2 sequence (P21673 whole entry): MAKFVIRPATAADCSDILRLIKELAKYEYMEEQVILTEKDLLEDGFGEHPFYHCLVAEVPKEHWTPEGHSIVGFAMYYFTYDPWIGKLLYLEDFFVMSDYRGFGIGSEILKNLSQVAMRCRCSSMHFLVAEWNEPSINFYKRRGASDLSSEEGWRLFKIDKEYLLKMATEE
compound,measurement,setting,value
COc1cccc(CNCCCNCCCCCCCNCCCNCc2cccc(OC)c2)c1,IC50,[1],16.5 µM
same,IC50,[2],22 µM
same,IC50,[3],18.5 µM
same,IC50,[4],5.5 µM
c1ccc(CNCCCNCCCCCCCNCCCNCc2ccccc2)cc1,IC50,[5],0.5 µM
same,ED50,[6],2.5 mg/kg
same,IC50,[7],1.7 µM
same,IC50,[8],0.5 µM
same,ED50,[9],1 mg/kg
CCNCCCNCCCNCCCNCC1CCCCCC1,Effect on polyamine pools,[10],Decrease
same,Polyamine level,[11],4.28
same,IC50,[5],0.4 µM
same,CC,[12],30 µM
same,Polyamine level,[13],15.97
same,Activity,[14],781 (pM of product) min-1 (mg of protein)-1
same,Polyamine level,[15],0
same,IC50,[7],0.7 µM
same,Amount,[16],>20 nM (mg of protein)-1
same,inhibition,[17],< 50%
same,Induction,[18],0
same,Polyamine level,[19],14.66
same,Polyamine level,[20],6.44
same,inhibition,[21],< 50%
NC/C=C\NC[C@@H]1O[C@H](n2cnc3c(N)ncnc32)[C@@H](O)[C@H]1O,Ki,[22],0.56 µM
CCNCCCNCCCNCCCNCC1CC1,Effect on polyamine pools,[10],Decrease
same,IC50,[23],0.6 µM
same,IC50,[24],100 µM
same,IC50,[5],0.7 µM
same,IC50,[25],0.2 µM
same,IC50,[7],5.2 µM
same,Amount,[16],>20 nM (mg of protein)-1
same,IC50,[26],1.1 µM
same,inhibition,[17],> 50%
same,Induction,[18],> 500
same,IC50,[27],1.3 µM
same,IC50,[28],0.8 µM
same,IC50,[29],1.1 µM
same,IC50,[30],0.4 µM
CCNCCCNCCCCNCCCNCC [BIS(ETHYL)SPERMINE],Polyamine,[31],10.06 nM (mg of protein)-1
same,Effect on polyamine pools,[10],Decrease
same,Polyamine,[32],6511 nM (mg of protein)-1
same,Amount,[16],>20 nM (mg of protein)-1
same,Polyamine,[33],3.07 nM (mg of protein)-1
same,inhibition,[17],> 50%
same,Induction,[18],> 500
same,Polyamine,[34],60 nM (mg of protein)-1
same,inhibition,[21],> 50%
CCNCCCNCCCNCCCNCC [BIS(ETHYL)NORSPERMINE],Polyamine level,[35],0
same,Effect on polyamine pools,[10],Decrease
same,Polyamine level,[36],0
same,Activity,[37],148141 (pM of product) min-1 (mg of protein)-1
same,Amount,[16],>20 nM (mg of protein)-1
same,Polyamine level,[38],0.51
same,inhibition,[17],> 50%
same,Polyamine level,[39],36.07
same,Induction,[18],> 500
same,half-life,[40],1.22 h
same,Polyamine level,[41],0
same,inhibition,[21],> 50%
C[S+](C[C@@H]1O[C@H](n2cnc3c(N)ncnc32)[C@@H](O)[C@H]1O)C1C=CC(N)C1 (stereo not given in full),IC50,[42],5.2 µM
